Source: ChEMBL document CHEMBL3102739, “Synthesis and antiproliferative activity of conformationally restricted 1,2,3-triazole analogues of combretastatins in the sea urchin embryo model and against human cancer cell lines” (Bioorg Med Chem, 2014)

Experiments:
Paracentrotus lividus [1] = experiment: Antimitotic activity against sea urchin embryo model assessed as cleavage alteration of fertilized egg compound treated at 8 to 20 mins post-fertilization and 45 to 55 mins prior to first mitotic cycle completion measured 2.5 to 5.5 hrs post-fertilization; type: functional
Summary of the method: (§1)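 Fertilized eggs are exposed 8–20 min after fertilization to 2-fold decreasing concentrations. Stocks are 10 mM in DMSO, then diluted 10-fold in 95% EtOH; final DMSO is at most 0.05% and EtOH at most 1%. Embryos are kept as a monolayer, up to 2000 embryos/mL, in filtered seawater at room temperature. The value is the threshold concentration giving cleavage alteration, embryo death before hatching or full mitotic arrest. Duplicates were run.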

Paracentrotus lividus [2] = experiment: Antimitotic activity against sea urchin embryo model assessed as cleavage arrest of fertilized egg compound treated at 8 to 20 mins post-fertilization and 45 to 55 mins prior to first mitotic cycle completion measured 2.5 to 5.5 hrs post-fertilization; type: functional; summary of the method: as §1
Paracentrotus lividus [3] = experiment: Antimitotic activity against sea urchin embryo free-swimming blastula model assessed as embryo spinning compound treated at 8 to 10 hrs post-fertilization measured after 0.25 to 20 hrs; type: functional, Blastula stage
[4] = Growth inhibition of human NCI60 cells at 10 uM after 48 hrs by SRB assay; type: functional; details: NCI60, 48 h, values are per cent of control

COc1ccc(/C=C\c2cc(OC)c3c(c2)OCO3)cc1O [Combretastatin A-2]
EC (Paracentrotus lividus [1]): 0.002 µM | EC (Paracentrotus lividus [2]): 0.01 µM | EC (Paracentrotus lividus [3]): 0.05 µM

COC(=O)c1nnn(-c2cc(OC)c(OC)c(OC)c2)c1-c1ccc(OC)cc1
EC (Paracentrotus lividus [1]): >4 µM | EC (Paracentrotus lividus [2]): >4 µM | EC (Paracentrotus lividus [3]): >4 µM

COc1ccc(-c2c(C(N)=O)nnn2-c2cc(OC)c(OC)c(OC)c2)cc1
EC (Paracentrotus lividus [1]): >4 µM | EC (Paracentrotus lividus [2]): >4 µM | growth, % of control at 10 µM [4]: 101% | EC (Paracentrotus lividus [3]): >4 µM

Clc1cccc(-n2nncc2-c2ccccc2)c1
EC (Paracentrotus lividus [1]): >4 µM | EC (Paracentrotus lividus [2]): >4 µM | EC (Paracentrotus lividus [3]): >4 µM

COc1ccc(-n2nnc(N)c2-c2cc(OC)c(OC)c(OC)c2)cc1
EC (Paracentrotus lividus [1]): 4 µM | EC (Paracentrotus lividus [2]): >4 µM | growth, % of control at 10 µM [4]: 90.1% | EC (Paracentrotus lividus [3]): >4 µM

COc1ccc(-n2nnc(C#N)c2-c2cccc(OC)c2)cc1
EC (Paracentrotus lividus [1]): 0.2 µM | EC (Paracentrotus lividus [2]): 1 µM | EC (Paracentrotus lividus [3]): 5 µM

COc1ccc(-c2c(N)nnn2-c2cc(OC)c(OC)c(OC)c2)cc1
EC (Paracentrotus lividus [1]): 0.1 µM | EC (Paracentrotus lividus [2]): >4 µM | EC (Paracentrotus lividus [3]): >5 µM

Nc1nnn(-c2cccc(Cl)c2)c1-c1ccccc1
EC (Paracentrotus lividus [1]): >4 µM | EC (Paracentrotus lividus [2]): >4 µM | EC (Paracentrotus lividus [3]): >4 µM

COc1ccc(-c2c(C#N)nnn2-c2ccc(OC)cc2)cc1
EC (Paracentrotus lividus [1]): 4 µM | EC (Paracentrotus lividus [2]): >4 µM | growth, % of control at 10 µM [4]: 96.7% | EC (Paracentrotus lividus [3]): >4 µM

O=C(O)c1nnn(-c2cccc(Cl)c2)c1-c1ccccc1
EC (Paracentrotus lividus [1]): >4 µM | EC (Paracentrotus lividus [2]): >4 µM | EC (Paracentrotus lividus [3]): >4 µM

COc1ccc(-c2c(C(=O)O)nnn2-c2cc(OC)c(OC)c(OC)c2)cc1
EC (Paracentrotus lividus [1]): >4 µM | EC (Paracentrotus lividus [2]): >4 µM | growth, % of control at 10 µM [4]: 99.4% | EC (Paracentrotus lividus [3]): >4 µM

COc1cccc(-c2c(C#N)nnn2-c2cccc(Cl)c2)c1
EC (Paracentrotus lividus [1]): >4 µM | EC (Paracentrotus lividus [2]): >4 µM | growth, % of control at 10 µM [4]: 92% | EC (Paracentrotus lividus [3]): >4 µM

COc1cc(-c2c(C(N)=O)nnn2-c2cc(OC)c(OC)c(OC)c2)cc(OC)c1OC
EC (Paracentrotus lividus [1]): >4 µM | EC (Paracentrotus lividus [2]): >4 µM | growth, % of control at 10 µM [4]: 102% | EC (Paracentrotus lividus [3]): >4 µM

COc1cc(-c2c(C#N)nnn2-c2cccc(Cl)c2)cc(OC)c1OC
EC (Paracentrotus lividus [1]): 0.5 µM | EC (Paracentrotus lividus [2]): 2 µM | growth, % of control at 10 µM [4]: 92.6% | EC (Paracentrotus lividus [3]): >5 µM

COc1ccc(-c2c(C#N)nnn2-c2cc(OC)c(OC)c(OC)c2)cc1
EC (Paracentrotus lividus [1]): >4 µM | EC (Paracentrotus lividus [2]): >4 µM | EC (Paracentrotus lividus [3]): >4 µM

COc1cc(-c2c(C#N)nnn2-c2cc(OC)c(OC)c(OC)c2)cc(OC)c1OC
EC (Paracentrotus lividus [1]): >4 µM | EC (Paracentrotus lividus [2]): >4 µM | growth, % of control at 10 µM [4]: 98.8% | EC (Paracentrotus lividus [3]): >4 µM

CCOC(=O)c1nnn(-c2cccc(Cl)c2)c1-c1ccccc1
EC (Paracentrotus lividus [1]): >4 µM | EC (Paracentrotus lividus [2]): >4 µM | EC (Paracentrotus lividus [3]): >4 µM

COc1ccc(-c2cnnn2-c2cc(OC)c3c(c2OC)OCO3)cc1
EC (Paracentrotus lividus [1]): 1 µM | EC (Paracentrotus lividus [2]): >4 µM | EC (Paracentrotus lividus [3]): >4 µM

COc1ccc(-n2nnc(C#N)c2-c2cc(OC)c(OC)c(OC)c2)cc1
EC (Paracentrotus lividus [1]): 1 µM | EC (Paracentrotus lividus [2]): >4 µM | EC (Paracentrotus lividus [3]): >4 µM

COc1ccc(-n2nnc(C(=O)O)c2-c2cc(OC)c(OC)c(OC)c2)cc1
EC (Paracentrotus lividus [1]): >4 µM | EC (Paracentrotus lividus [2]): >4 µM | growth, % of control at 10 µM [4]: 104% | EC (Paracentrotus lividus [3]): >4 µM
